Usually Ki stands for the equilibrium dissociation constant of an inhibitor or competing ligand from its target. A word on the EC50: it is the concentration needed to bring the measured effect to its halfway point.

Experiment [1] in a line: Inhibition of HCV genotype 3a NS3/4A protease using Ac-DE-Dap(QXL520)-EE-Abu-psi-[COO]AS-C(5-FAMsp)-NH2 as substrate preincubated for 1 hr followed by substrate addition. Also noted: species or system Hepatitis C virus subtype 3a. The gist of the method: (§1)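 Protease domain at 2 nM preincubated 1 h at room temperature with inhibitor titrations (at least 12 concentrations) in 50 mM Tris, 5% glycerol, 10 mM DTT, 0.6 mM LDAO, 4% DMSO. Reaction started with fluorogenic substrate (200 nM final) and followed kinetically (ex 485/em 530 nm). Three independent data sets, fit globally to the Morrison equation for Ki.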

The subject of experiment [2] is Hepatitis C virus. Description: Antiviral activity against HCV genotype 1b Con1 harboring HCV genotype 1a H77 NS3 D168A mutant infected in human HuH7 cells assessed as inhibition of viral replication after 96 hrs by luciferase reporter gene assay. It is filed as functional, cell-based, Hepacivirus hominis. Conditions: genotype 1b Con1, Huh-7, 96 h.
The test system of experiment [3] is Hepatitis C virus. The experiment is described as follows: Antiviral activity against HCV genotype 1b Con1 harboring HCV genotype 1a H77 NS3 D168V mutant infected in human HuH7 cells assessed as inhibition of viral replication after 96 hrs by luciferase reporter gene assay. In kind it is functional, cell-based, Hepacivirus hominis. As to conditions: genotype 1b Con1, Huh-7, 96 h. (In a reporter assay the amount or activity of a reporter protein is the signal.)

Experiment [4] deals with Hepatitis C virus. Description: Antiviral activity against HCV genotype 1b Con1 harboring HCV genotype 1a H77 NS3 R155K mutant infected in human HuH7 cells assessed as inhibition of viral replication after 96 hrs by luciferase reporter gene assay. In kind it is functional, cell-based, Hepacivirus hominis. As to conditions: genotype 1b Con1, Huh-7, 96 h.
In experiment [5] the test system is Hepatitis C virus. The experiment is described as follows: Antiviral activity against HCV genotype 1b Con1 harboring HCV genotype 1a H77 NS3 infected in human HuH7 cells assessed as inhibition of viral replication after 96 hrs by luciferase reporter gene assay. It is filed as functional, cell-based, Hepacivirus hominis. As to conditions: genotype 1b Con1, Huh-7, 96 h.

Experiment [6] has as its target Hepatitis C virus serine protease, NS3/NS4A (Hepatitis C virus, UniProt A3EZI9+D2K2A8, D168A). The experiment is described as follows: Inhibition of HCV genotype 1a NS3/4A protease D168A mutant using Ac-DE-Dap(QXL 520)-EE-Abu-psi-[COO]AS-C(5-FAMsp)-NH2 as substrate preincubated for 1 hr followed by substrate addition. Also noted: species or system Hepatitis C virus subtype 1a. In outline: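 NS3/4A protease domain at 2 nM pre-incubated 1 h at room temperature with increasing inhibitor (at least 12 concentrations) in 50 mM Tris, 5% glycerol, 10 mM DTT, 0.6 mM LDAO, 4% DMSO. Reaction started with FRET substrate (final 200 nM), monitored kinetically (ex 485/em 530 nm). Three independent data sets; global Morrison fit for Ki.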

Experiment [7] in a line: Inhibition of HCV genotype 1a NS3/4A protease using Ac-DE-Dap(QXL 520)-EE-Abu-psi-[COO]AS-C(5-FAMsp)-NH2 as substrate preincubated for 1 hr followed by substrate addition. Also noted: species or system Hepatitis C virus subtype 1a. In outline:
as §1

Experiment [8] concerns Hepatitis C virus. The experiment is described as follows: Antiviral activity against HCV genotype 1b Con1 harboring HCV genotype 1a H77 NS3 A156T mutant infected in human HuH7 cells assessed as inhibition of viral replication after 96 hrs by luciferase reporter gene assay. In kind it is functional, cell-based, Hepacivirus hominis. As to conditions: genotype 1b Con1, Huh-7, 96 h.

For the molecule `COc1ccc2nc(C(F)(F)F)c(O[C@@H]3C[C@H]4C(=O)N[C@]5(C(=O)NS(=O)(=O)C6(C)CC6)C[C@H]5/C=C\CCCCC[C@H](NC(=O)OC(C)(C)C)C(=O)N4C3)nc2c1`, the Ki in experiment [1] amounted to 231 nM; in experiment [6], 118 nM; in experiment [7] it was 5.77 nM. The EC50 was 8.64 nM in the experiment with Hepatitis C virus [2]; 8.31 nM in the experiment on Hepatitis C virus [3]; 2.3 nM with Hepatitis C virus [4]; 1.52 nM in the experiment on Hepatitis C virus [5]; 20.5 nM with Hepatitis C virus [8].

Consider `COc1ccc2nc(C)c(O[C@@H]3C[C@H]4C(=O)N[C@]5(C(=O)NS(=O)(=O)C6CC6)C[C@H]5/C=C\CCCCC[C@H](NC(=O)OC(C)(C)C)C(=O)N4C3)nc2c1`, for which the Ki in experiment [1] worked out at 152 nM; in experiment [6] it was 50.9 nM; in experiment [7], 3.4 nM. Further, the half-maximal effective concentration (EC50) in the experiment with Hepatitis C virus [2] is 4.24 nM; with Hepatitis C virus [3] it was 3.17 nM; in the experiment on Hepatitis C virus [4], 1.17 nM; in the experiment on Hepatitis C virus [5] it was 0.39 nM; with Hepatitis C virus [8], 5.95 nM.

`COc1ccc2nc(Cl)c(O[C@@H]3C[C@H]4C(=O)N[C@]5(C(=O)NS(=O)(=O)C6(C)CC6)C[C@H]5/C=C\CCCCC[C@H](NC(=O)OC5CCCC5)C(=O)N4C3)nc2c1`: the Ki in experiment [1] worked out at 61 nM; in experiment [6], 25.7 nM; in experiment [7], 0.44 nM. Besides, the EC50 was 0.97 nM with Hepatitis C virus [2]; 1.09 nM in the experiment with Hepatitis C virus [3]; 0.56 nM in the experiment with Hepatitis C virus [4]; 0.15 nM with Hepatitis C virus [5]; 4.32 nM in the experiment on Hepatitis C virus [8].

Turning to `COc1ccc2nc(C(F)(F)F)c(O[C@@H]3C[C@H]4C(=O)N[C@]5(C(=O)NS(=O)(=O)C6CC6)C[C@H]5/C=C\CCCCC[C@H](NC(=O)OC(C)(C)C)C(=O)N4C3)nc2c1`, the Ki stood at 344 nM in experiment [1], 157 nM in experiment [6] and 13.3 nM in experiment [7]. Moreover, the EC50 with Hepatitis C virus [2] was 16.8 nM; in the experiment with Hepatitis C virus [3], 17.1 nM; in the experiment with Hepatitis C virus [4], 3.45 nM; in the experiment with Hepatitis C virus [5], 1.98 nM; in the experiment with Hepatitis C virus [8], 36.2 nM.
